Source: PMC12015351 (Scientific Reports, 2025)

Assays:
[1] = biological target: 3CL Protease (SARS-CoV-2) (Severe acute respiratory syndrome coronavirus 2, UniProt P0DTD1); experiment: biochemical; settings: read-out: inhibition of in vitro protease activity
[2] = tested on: SARS-CoV-2 replicon in Calu-3 cells; experiment: microbe, parasite or virus in culture; type: cell-based; settings: for activity level in presence of Cnd: Calu-3, specific dose of Cnd (candesartan)
[3] = tested on: SARS-CoV-2 replicon in Caco-2 cells; type: cell-based; settings: for activity level in presence of Cnd: Caco-2, specific dose of Cnd (candesartan)
3CLpro [4] = settings: FRET-based enzymatic assay; cited from earlier work
3CLpro [5] = settings: read-out: IC50 on 3CLpro activity; cited from earlier work
Calu-3 cells = experiment: Cell viability assay, xCelligence RTCA-DP, Calu-3; type: cell-based, human
[6] = tested on: SARS-CoV-2-induced cytopathic effects in human A549 cells (A549/ACE2); settings: live virus; cited from earlier work
[7] = tested on: SARS-CoV-2-induced cytopathic effects in Vero E6; settings: live virus; cited from earlier work
Caco-2 cells = experiment: Cell viability assay, xCelligence RTCA-DP, Caco-2; type: cell-based, human; settings: 50 µM
How it was run: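 Impedance-based real-time cell index monitoring. Seeding in e-plates: 15 × 10³ cells/well for Calu-3, 10 × 10³ for Caco-2. Plates rested 20 min at room temperature, then held at 37 °C, 5% CO2. After 24 h, medium replaced with test compound at 50, 10, 2 or 0.4 µM; 2 replicates per line. Readings every 15 min for 72 h; ~100 h curves compared with control.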

SARS-CoV-2 = settings: mouse models; cited from earlier work
[8] = tested on: SARS-CoV-2 growth in lung cells; settings: cited from earlier work
[9] = person with VITT after ChAdOx1-S vaccine; cited from earlier work

Structure (SMILES): CCOc1nc2cccc(C(=O)O)c2n1Cc1ccc(-c2ccccc2-c2nnn[nH]2)cc1 [Cnd, Candesartan]
- inhibition at 50 µM [1]: ≥ 50%
- IC50 range in words, Calu-3 [2]: sub-micromolar range
- IC50 range in words, Caco-2 [3]: sub-micromolar range
- inhibitory activity on 3CLpro (3CLpro [4]): did not confirm

Structure (SMILES): CC1(C)O[C@@H]2C[C@H]3[C@@H]4C[C@H](F)C5=CC(=O)C=C[C@]5(C)[C@@]4(F)[C@@H](O)C[C@]3(C)[C@]2(C(=O)CO)O1 [Drug B2, Fluocinolone]
- inhibition at 50 µM [1]: ≥ 50%

Structure (SMILES): CC(=O)OCC(=O)[C@@]12OC3(CCCC3)O[C@@H]1C[C@H]1[C@@H]3CCC4=CC(=O)C=C[C@]4(C)[C@@]3(F)[C@@H](O)C[C@@]12C [Drug B5, Amcinonide]
- inhibition at 50 µM [1]: ≥ 50%
- IC50 ([2]; Severe acute respiratory syndrome coronavirus 2, Calu-3, read-out: IC50 (µM) in Calu-3 cells): 2 to 5 µM
- activity level in presence of Cnd [3]: activity at the nanomolar (nM) level

Structure (SMILES): CC1(C)O[C@@H]2C[C@H]3[C@@H]4CCC5=CC(=O)C=C[C@]5(C)[C@H]4[C@@H](O)C[C@]3(C)[C@]2(C(=O)CO)O1 [Drug B7, Desonide]
- inhibition at 50 µM [1]: ≥ 50%

Structure (SMILES): CC(=O)[C@@]1(O)CC[C@H]2[C@@H]3C[C@H](C)C4=CC(=O)C=C[C@]4(C)[C@@]3(F)[C@@H](O)C[C@@]21C [Drug B9, Fluorometholone]
- inhibition at 50 µM [1]: ≥ 50%

Structure (SMILES): O=c1[nH]c2ccccc2n1C1CCN(CCCC(c2ccc(F)cc2)c2ccc(F)cc2)CC1 [Drug B11, Pimozide]
- IC50 (3CLpro [5]): 42.5 µM
- effect on cell proliferation (cell index) (Calu-3 cells; 50 µM): reduced cell proliferation
- inhibition at 50 µM [1]: ≥ 50%
- inhibition of SARS-CoV-2-induced cytopathic effects [6]: significant inhibition
- activity level in presence of Cnd [2]: activity at the nanomolar (nM) level
- inhibition of SARS-CoV-2-induced cytopathic effects [7]: significant inhibition
- activity level in presence of Cnd [3]: activity at the nanomolar (nM) level

Structure (SMILES): CC(C)C(=O)OCC(=O)[C@@]12O[C@H](C3CCCCC3)O[C@@H]1C[C@H]1[C@@H]3CCC4=CC(=O)C=C[C@]4(C)[C@H]3[C@@H](O)C[C@@]12C [Drug B12, Ciclesonide]
- effect on cell proliferation (cell index) (Caco-2 cells): toxic effects
- effect on cell proliferation (cell index) (Calu-3 cells; 50 µM): reduced cell proliferation

Structure (SMILES): COc1ccc2c(O[C@@H]3C[C@H]4C(=O)N[C@]5(C(=O)NS(=O)(=O)C6CC6)C[C@H]5/C=C\CCCCN(C)C(=O)[C@@H]4C3)cc(-c3nc(C(C)C)cs3)nc2c1C [Drug B18, Simeprevir]
- effect on cell proliferation (cell index) (Caco-2 cells): toxic effects

Structure (SMILES): Cc1c(O)cccc1C(=O)N[C@@H](CSc1ccccc1)[C@H](O)CN1C[C@H]2CCCC[C@H]2C[C@H]1C(=O)NC(C)(C)C [Drug B21, Nelfinavir]
- inhibition at 50 µM [1]: ≥ 50%

Structure (SMILES): Cc1ccc(NC(=O)C2(c3ccc4c(c3)OC(F)(F)O4)CC2)nc1-c1cccc(C(=O)O)c1 [Drug B22, Lumacaftor]
- inhibition at 50 µM [1]: ≥ 50%
- IC50 range in words, Calu-3 [2]: sub-micromolar range
- SARS-CoV-2 growth (SARS-CoV-2): inhibit SARS-CoV-2 growth
- IC50 range in words, Caco-2 [3]: sub-micromolar range
- activity level in presence of Cnd [3]: activity at the nanomolar (nM) level
- SARS-CoV-2 growth [8]: inhibit SARS-CoV-2 growth

Structure (SMILES): C[C@@H]1CCO[C@H]2Cn3cc(C(=O)NCc4ccc(F)cc4F)c(=O)c(O)c3C(=O)N12 [Drug B23, Dolutegravir]
- inhibition at 50 µM [1]: ≥ 50%

Structure (SMILES): NC(=O)C(c1ccccc1)(c1ccccc1)[C@@H]1CCN(CCc2ccc3c(c2)CCO3)C1 [Drug B25, Darifenacin]
- effect on cell proliferation (cell index) (Calu-3 cells; 25 µM, after a certain period): reduced cell proliferation
- effect on cell proliferation (cell index) (Calu-3 cells; 50 µM): reduced cell proliferation

Structure (SMILES): CC1=NN(c2ccc(C)c(C)c2)C(=O)/C1=N\Nc1cccc(-c2cccc(C(=O)O)c2)c1O [Elt, Eltrombopag]
- effect on cell proliferation (cell index) (Caco-2 cells): toxic effects
- effect on cell proliferation (cell index) (Calu-3 cells; 50 µM): reduced cell proliferation
- inhibition at 50 µM [1]: ≥ 50%
- activity level in presence of Cnd [2]: activity at the nanomolar (nM) level
- activity level in presence of Cnd [3]: activity at the nanomolar (nM) level
- platelet levels [9]: normalized

Structure (SMILES): CC(C)COCC(CN(Cc1ccccc1)c1ccccc1)N1CCCC1 (stereo not shown) [bepridil]
- inhibition of SARS-CoV-2-induced cytopathic effects [6]: significant inhibition
- inhibition of SARS-CoV-2-induced cytopathic effects [7]: significant inhibition

Structure (SMILES): CC(C)(C)c1cc(C(C)(C)C)c(NC(=O)c2c[nH]c3ccccc3c2=O)cc1O [ivacaftor]
- SARS-CoV-2 growth (SARS-CoV-2): inhibit SARS-CoV-2 growth
- SARS-CoV-2 growth [8]: inhibit SARS-CoV-2 growth
